Results reported in ChEMBL document CHEMBL1221192, “Using substrate engineering to harness enzymatic promiscuity and expand biological catalysis” (Nat Chem Biol, 2006).

How the values were obtained:
LACTOSE, ANHYDROUS [1] = assay: (§1) Activity at Neisseria meningitidis lgtC by UV-VIS spectroscopy
Outline: (§2)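 Continuous coupled assay: UDP release from LgtC-catalysed galactose transfer (UDP-Gal donor) coupled to NADH oxidation, followed at 340 nm (ε = 6.22 mM–1cm–1) in a temperature-controlled spectrophotometer. Initial rates were fitted directly to obtain kinetic parameters (kcat, Km, kcat/Km).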

[2] = substrate: O=C(OC[C@H]1O[C@@H](O)[C@@H](O)[C@@H](O)[C@@H]1O)c1ccccc1; assay: as §1; outline: as §2
[3] = substrate: OC[C@H]1O[C@@H](O[C@H]2[C@H](O)[C@@H](O)[C@H](OCc3ccccc3)O[C@@H]2CO)[C@H](O)[C@@H](O)[C@@H]1O; assay: as §1; outline: as §2
[4] = substrate: O[C@@H]1[C@@H](O)[C@H](OCc2ccccc2)OC[C@H]1O; assay: as §1; outline: as §2
[5] = substrate: CCCCCCCCO[C@@H]1OC[C@@H](O)[C@H](O)[C@H]1O; assay: (§3) Ratio of Kcat to Km for Neisseria meningitidis lgtC; outline: as §2
[6] = substrate: CCCCCCCCO[C@@H]1O[C@H](CO)[C@@H](O)[C@H](O)[C@H]1O; assay: as §3; outline: as §2
[7] = substrate: CCCCCCCCO[C@@H]1O[C@H](CO)[C@H](O)[C@H](O)[C@H]1O; assay: as §3; outline: as §2
LACTOSE, ANHYDROUS [8] = assay: as §3; outline: as §2
[9] = substrate: O=C(OC[C@H]1O[C@@H](O)[C@@H](O)[C@@H](O)[C@@H]1O)c1ccccc1; assay: as §3; outline: as §2
[10] = substrate: O=C(O[C@@H]1CO[C@@H](O)[C@H](O)[C@H]1O)c1ccccc1; assay: as §3; outline: as §2
[11] = substrate: O=C[C@H](O)[C@@H](O)[C@@H](O)[C@H](O)CO; assay: as §3; outline: as §2
[12] = substrate: O=C[C@H](O)[C@@H](O)[C@H](O)CO; assay: as §3; outline: as §2
[13] = substrate: OC1OC[C@@H](O)[C@@H](O)[C@@H]1O; assay: as §3; outline: as §2
[14] = substrate: OC[C@H]1OC(O)[C@@H](O)[C@@H](O)[C@@H]1O; assay: as §3; outline: as §2
[15] = substrate: OC[C@H]1OC(O)[C@H](O)[C@@H](O)[C@@H]1O; assay: as §3; outline: as §2
[16] = substrate: OC[C@H]1OC(O)[C@H](O)[C@H](O)[C@@H]1O; assay: as §3; outline: as §2
[17] = substrate: OC[C@H]1O[C@@H](O[C@H]2[C@H](O)[C@@H](O)[C@H](OCc3ccccc3)O[C@@H]2CO)[C@H](O)[C@@H](O)[C@@H]1O; assay: as §3; outline: as §2
[18] = substrate: O[C@@H]1[C@@H](O)[C@H](OCc2ccccc2)OC[C@H]1O; assay: as §3; outline: as §2
[19] = substrate: O[C@@H]1[C@H](O)[C@@H](O)OC[C@H]1O; assay: as §3; outline: as §2
[20] = substrate: O[C@H]1[C@H](O)[C@@H](O)[C@H](O)[C@@H](O)[C@H]1O; assay: as §3; outline: as §2

B1: Alpha 1,4 galactosyltransferase (Neisseria meningitidis), Q8KHJ3 (protein)
chain: MDIVFAADDNYAAYLCVAAKSVEAAHPDTEIRFHVLDAGISEANRAAVAANLRGGGNIRFIDVNPEDFAGFPLNIRHISITTYARLKLGEYIADCDKVLYLDIDVLVRDSLKPLWDTDLGDNWLGACIDLFVERQNAYKQKIGMADGEYYFNAGVLLINLKKWRQHDIFKMACEWVEQYKDVMQYQDQDILNGLFKGGVCYANSRFNFMPTNDAFMANRFASRHTDPLYRDRTYTAMPVAVSHYCGPAKPWHRDCTAWGAERFTELAGSLTSVPEEWRGKLAVPHRVFPTKRMLQRWRRKLSARFLRKIY
Km (LACTOSE, ANHYDROUS [1]): 40 mM
kcat (LACTOSE, ANHYDROUS [1]): 160 s⁻¹
Km [2]: 30 mM
kcat [2]: 2.5 s⁻¹
Km [3]: 35 mM
kcat [3]: 1 s⁻¹
Km [4]: 15 mM
kcat [4]: 10 s⁻¹
kcat/Km [5]: 367 M⁻¹ s⁻¹
kcat/Km [6]: 23.3 M⁻¹ s⁻¹
kcat/Km [7]: 63.3 M⁻¹ s⁻¹
kcat/Km (LACTOSE, ANHYDROUS [8]): 4000 M⁻¹ s⁻¹
kcat/Km [9]: 83.3 M⁻¹ s⁻¹
kcat/Km [10]: 200 M⁻¹ s⁻¹
kcat/Km [11]: 5 M⁻¹ s⁻¹
kcat/Km [12]: 30 M⁻¹ s⁻¹
kcat/Km [13]: 1.67 M⁻¹ s⁻¹
kcat/Km [14]: 5 M⁻¹ s⁻¹
kcat/Km [15]: 3.33 M⁻¹ s⁻¹
kcat/Km [16]: 0.833 M⁻¹ s⁻¹
kcat/Km [17]: 28.3 M⁻¹ s⁻¹
kcat/Km [18]: 667 M⁻¹ s⁻¹
kcat/Km [19]: 5 M⁻¹ s⁻¹
kcat/Km [20]: 3.33 M⁻¹ s⁻¹
